Results reported in ChEMBL document CHEMBL1122467, “Hypolipidemic activity of phthalimide derivatives. 3. A comparison of phthalimide and 1,2-benzisothiazolin-3-one 1,1-dioxide derivatives to phthalimidine and 1,2-benzisothiazoline 1,1-dioxide congeners” (1983).

Assays:
Assay type in all cases: functional
Mus musculus [1] = assay: Hypolipidemic activity (16th day serum cholesterol) at 20 mg/kg in CF1 male mice
Summary of the method: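 Male CF1 mice (~25 g), given 20 (mg/kg)/day ip at 11:00 a.m. On day 16, tail-vein blood collected between 8:00 and 9:30 a.m. in alkali-free nonheparinized microcapillaries and centrifuged 3 min. Serum cholesterol (mg %) from duplicate 25-µL nonhemolyzed samples by modified Liebermann-Burchard reaction. Reported as % control.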

Mus musculus [2] = assay: Hypolipidemic activity (14th day serum triglyceride) at 20 mg/kg in CF1 male mice
Summary of the method: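 Separate group of male CF1 mice (~25 g) dosed ip at 20 (mg/kg)/day for 14 days, injections at 11:00 a.m. Bled by tail vein on day 14 into nonheparinized microcapillary tubes, centrifuged 3 min for serum. Triglycerides (mg %) measured on duplicate 50-µL serum samples. Given as % control.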

Mus musculus [3] = assay: Hypolipidemic activity (9th day serum cholesterol) at 20 mg/kg in CF1 male mice
Summary of the method: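 Male CF1 mice (~25 g), dosed intraperitoneally at 20 (mg/kg)/day at 11:00 a.m. Tail-vein blood taken on day 9 between 8:00 and 9:30 a.m. into alkali-free nonheparinized microcapillary tubes, spun 3 min for serum. Cholesterol (mg %) in duplicate 25-µL nonhemolyzed serum samples by modified Liebermann-Burchard reaction. Expressed as % control.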

Structure (SMILES)	Control (Mus musculus [1]) [%]	Control (Mus musculus [2]) [%]	Control (Mus musculus [3]) [%]
CCCCCN1C(=O)c2ccccc2C1=O	58	75	76
CC(=O)CCN1Cc2ccccc2S1(=O)=O	81	78	87
C=C(CN1C(=O)c2ccccc2S1(=O)=O)C(=O)O	85	101	85
CCCCN1Cc2ccccc2C1=O	62	80	68
O=C(O)CCCCN1C(=O)c2ccccc2S1(=O)=O	68	44	96
CC(=O)CN1C(=O)c2ccccc2C1=O	<67	<48	80
CC(=O)CN1C(=O)c2ccccc2S1(=O)=O	52	66	95
CCCCCN1C(=O)c2ccccc2S1(=O)=O	58	62	106
CCCCN1C(=O)c2ccccc2C1=O	<54	82	<72
O=C(O)CCCCCN1C(=O)c2ccccc2C1=O	67	51	81
O=C1NCc2ccccc21	87	78	89
O=C(O)CCN1Cc2ccccc2S1(=O)=O	59	76	73
O=C(O)CCCCCN1C(=O)c2ccccc2S1(=O)=O	76	55	90
O=C(O)CCN1C(=O)c2ccccc2C1=O	<55	<58	<74
CCCCN1C(=O)c2ccccc2S1(=O)=O	56	76	76
CCCCN1Cc2ccccc2S1(=O)=O	68	76	71
O=C(O)CCCCN1C(=O)c2ccccc2C1=O	77	54	83
CC(=O)CCN1Cc2ccccc2C1=O	<84	<83	88
CC(=O)CCN1C(=O)c2ccccc2S1(=O)=O	62	51	60
CC(=O)CCN1C(=O)c2ccccc2C1=O	<63	<58	<67
CC(=O)CCCN1C(=O)c2ccccc2C1=O	<63	<59	<71
O=S1(=O)NCc2ccccc21	80	86	82
O=C(O)CCCN1C(=O)c2ccccc2C1=O	68	59	80
O=C(O)CCN1C(=O)c2ccccc2S1(=O)=O	47	67	96
CC(=O)CCCN1C(=O)c2ccccc2S1(=O)=O	77	77	73
O=C(O)CCN1Cc2ccccc2C1=O	97	88	87
CCOC(=O)CCN1C(=O)c2ccccc2S1(=O)=O	71	61	97
O=C(O)CCCN1C(=O)c2ccccc2S1(=O)=O	73	48	85
O=C1NC(=O)c2ccccc21 [PHTHALIMIDE]	57	44	63
O=C1NS(=O)(=O)c2ccccc21 [SACCHARIN]	67	51	68
